≈ marks a conversion by molar mass, not a printed value.
Legend:
Format in all cases: functional
Streptococcus pneumoniae [1] = experiment: Inhibition on Streptococcus pneumoniae translation by uncoupled translation assay
In short: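 The assay was cell-free and translation-only (uncoupled), using S. pneumoniae material. Dried test compound was mixed with S30 extract, luciferase-encoding mRNA and a complete amino acid mix. The mix was incubated to allow translation, and the reaction was stopped with kanamycin. Luciferin reagent was then added, and read-out was by flash luminescence. Results are given as IC50.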

Streptococcus pneumoniae [2] = experiment: Antibacterial activity against quinolone-resistant Streptococcus pneumoniae ATCC 7257
In short: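 MIC by broth microdilution following National Committee for Clinical Laboratory Standards methods for dilution susceptibility testing of aerobically growing bacteria, against the quinolone-resistant S. pneumoniae strain 7257.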

Streptococcus pneumoniae [3] = experiment: Antibacterial activity against quinolone-susceptible Streptococcus pneumoniae ATCC 6303
In short: (§1)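 MICs were determined by broth microdilution following the National Committee for Clinical Laboratory Standards method for aerobically growing bacteria.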

Haemophilus influenzae = experiment: Antibacterial activity against quinolone-susceptible Haemophilus influenzae 1435; in short: as §1
JIYOYE = experiment: Cytotoxicity against human B cells by Jijoye assay; conditions: read-out: LD50 (the source's name)
Streptococcus pneumoniae [4] = experiment: Inhibition on Streptococcus pneumoniae translation by transcription/translation coupled assay

SMILES | IC50 (Streptococcus pneumoniae [1]) | MIC (Streptococcus pneumoniae [2]) | MIC (Streptococcus pneumoniae [3]) | MIC (Haemophilus influenzae) | CC50 (JIYOYE) | IC50 (Streptococcus pneumoniae [4])
CN1C[C@@H]2CCCN2c2nc3ncc(C(=O)O)c(O)c3cc21 | 0.89 µM | 2 µg/mL (≈ 6.66 µM) | 8 µg/mL (≈ 26.6 µM) | 8 µg/mL (≈ 26.6 µM) | > 100 µg/mL | 
O=C(O)c1cnc2nc(N3CCC[C@@H]3CO)c(F)cc2c1O |  | > 64 µg/mL | > 64 µg/mL | > 64 µg/mL | > 100 µg/mL | 75 µM
CC12CCCN1c1nc3ncc(C(=O)O)c(O)c3cc1OC2 (stereo unspecified) | 107 µM | 32 µg/mL (≈ 106 µM) | > 64 µg/mL | 32 µg/mL (≈ 106 µM) | > 100 µg/mL | 
O=C(O)c1cnc2nc3c(cc2c1O)OCC1CCCCN31 (stereo unspecified) | 63 µM | 16 µg/mL (≈ 53.1 µM) | > 64 µg/mL | 8 µg/mL (≈ 26.6 µM) | > 100 µg/mL | 
C=CC[C@@H]1Oc2cc3c(O)c(C(=O)O)cnc3nc2N2CCC[C@@H]12 | 47 µM | 8 µg/mL (≈ 24.4 µM) | > 64 µg/mL | 64 µg/mL (≈ 196 µM) | > 100 µg/mL | 
O=C(O)c1cn(C2CC2)c2nc3c(cc2c1=O)OC[C@@H]1CCCN31 | > 100 µM | 8 µg/mL (≈ 24.4 µM) | > 64 µg/mL |  |  | 
O=C(O)c1cnc2cc(N3CCNCC3)c(F)cc2c1O | 141 µM | > 64 µg/mL | > 64 µg/mL |  |  | 
C[C@@H]1Oc2cc3c(O)c(C(=O)O)cnc3nc2N2CCC[C@@H]12 | 8.7 µM | 4 µg/mL (≈ 13.3 µM) | 8 µg/mL (≈ 26.6 µM) | 32 µg/mL (≈ 106 µM) | > 100 µg/mL | 
O=C(O)c1cn(C2CC2)c2cc(N3CCNCC3)c(F)cc2c1=O [CIPROFLOXACIN] | 200 µM | 16 µg/mL (≈ 48.3 µM) | 2 µg/mL (≈ 6.04 µM) |  |  | 
COc1ccc(Cn2cc(C(=O)O)c(=O)c3cc4c(nc32)N2CCC[C@H]2CO4)c(OC)c1 | 57 µM | 32 µg/mL (≈ 73.2 µM) | > 64 µg/mL | > 64 µg/mL | 12 µg/mL (≈ 27.4 µM) | 
O=C(O)c1cnc2nc3c(cc2c1O)N(c1ccccc1)C[C@@H]1CCCN31 | 64 µM | > 64 µg/mL | > 64 µg/mL | > 64 µg/mL | > 100 µg/mL | 
N[C@H]1C[C@H]2COc3cc4c(O)c(C(=O)O)cnc4nc3N2C1 | 2.7 µM | > 64 µg/mL | > 64 µg/mL | > 64 µg/mL | > 100 µg/mL | 
O=C(O)c1cnc2nc3c(cc2c1O)OC[C@@H]1CCN31 | 7.5 µM | 2 µg/mL (≈ 7.32 µM) | 16 µg/mL (≈ 58.6 µM) | 8 µg/mL (≈ 29.3 µM) | > 100 µg/mL | 
O=C(O)c1cnc2nc3c(cc2c1O)OCCN3 | 100 µM | > 64 µg/mL | > 64 µg/mL | 32 µg/mL (≈ 129 µM) | > 100 µg/mL | 
C=CC[C@H]1Oc2cc3c(O)c(C(=O)O)cnc3nc2N2CCC[C@@H]12 | > 300 µM | > 64 µg/mL | > 64 µg/mL | > 64 µg/mL | > 100 µg/mL | 
CC(=O)N1C[C@@H]2CCCN2c2nc3ncc(C(=O)O)c(O)c3cc21 | 7 µM |  | 16 µg/mL (≈ 48.7 µM) | 4 µg/mL (≈ 12.2 µM) |  | 
CCN1CCOc2cc3c(O)c(C(=O)O)cnc3nc21 | 84 µM | 32 µg/mL (≈ 116 µM) | > 64 µg/mL | 64 µg/mL (≈ 233 µM) | > 100 µg/mL | 
O=C(O)c1cnc2nc3c(cc2c1O)OC[C@@H]1CCCN31 | 5.2 µM | 1 µg/mL (≈ 3.48 µM) | 4 µg/mL (≈ 13.9 µM) | 2 µg/mL (≈ 6.96 µM) | > 100 µg/mL | 
O=C(O)c1cnc2nc3c(cc2c1O)OC[C@H]1CCCN31 | 10.5 µM | 1 µg/mL (≈ 3.48 µM) | 8 µg/mL (≈ 27.8 µM) | 4 µg/mL (≈ 13.9 µM) | > 100 µg/mL | 
CN1CCOc2cc3c(O)c(C(=O)O)cnc3nc21 | 70 µM | 32 µg/mL (≈ 122 µM) | > 64 µg/mL | 32 µg/mL (≈ 122 µM) | > 100 µg/mL | 
O=C(O)c1cnc2nc3c(cc2c1O)OC[C@@H]1C[C@@H](O)CN31 | 6.9 µM | 16 µg/mL (≈ 52.8 µM) | 64 µg/mL (≈ 211 µM) | 16 µg/mL (≈ 52.8 µM) | > 100 µg/mL | 
O=C(O)c1cnc2nc3c(cc2c1O)NC(=O)[C@@H]1CCCN31 | 22 µM | > 64 µg/mL | > 64 µg/mL | > 64 µg/mL | > 100 µg/mL | 
COc1ccc(Cn2cc(C(=O)O)c(=O)c3cc4c(nc32)N2CCC[C@@H]2CO4)c(OC)c1 | 229 µM | 16 µg/mL (≈ 36.6 µM) | > 64 µg/mL | > 64 µg/mL | 6 µg/mL (≈ 13.7 µM) | 
C[C@H]1Oc2cc3c(O)c(C(=O)O)cnc3nc2N2CCCC12 (single isomer, unassigned) | 125 µM | 32 µg/mL (≈ 106 µM) | 64 µg/mL (≈ 212 µM) | 64 µg/mL (≈ 212 µM) | > 100 µg/mL | 
O=C(O)c1cnc2nc3c(cc2c1O)NC[C@@H]1CCCN31 | 10 µM | 8 µg/mL (≈ 27.9 µM) | 16 µg/mL (≈ 55.9 µM) | 8 µg/mL (≈ 27.9 µM) | 18 µg/mL (≈ 62.9 µM) | 
C=CCC12CCCN1c1nc3ncc(C(=O)O)c(O)c3cc1OC2 (stereo unspecified) | > 300 µM | > 64 µg/mL | > 64 µg/mL | > 64 µg/mL | > 100 µg/mL | 
O=C(O)c1cnc2nc(N3CCCC3)c(F)cc2c1O |  | 4 µg/mL (≈ 14.4 µM) | 16 µg/mL (≈ 57.7 µM) | < 1 µg/mL | > 100 µg/mL | 
CC(C)(C)n1cc(C(=O)O)c(=O)c2cc3c(nc21)N1CCC[C@H]1C(=O)N3 | > 200 µM | > 64 µg/mL | > 64 µg/mL | > 32 µg/mL | > 100 µg/mL | 

— ChEMBL document CHEMBL1146867, “Novel antibacterial class: a series of tetracyclic derivatives” (J Med Chem, 2006)
